This note sets out measurements from ChEMBL document CHEMBL1127563, “Novel acyl-CoA:cholesterol acyltransferase inhibitors. Synthesis and biological activity of 3-quinolylurea derivatives” (J Med Chem, 1994).

The target of experiment [1] is T1, Sterol O-acyltransferase 1 (Rattus norvegicus) (UniProt O70536).
T1 sequence (whole entry): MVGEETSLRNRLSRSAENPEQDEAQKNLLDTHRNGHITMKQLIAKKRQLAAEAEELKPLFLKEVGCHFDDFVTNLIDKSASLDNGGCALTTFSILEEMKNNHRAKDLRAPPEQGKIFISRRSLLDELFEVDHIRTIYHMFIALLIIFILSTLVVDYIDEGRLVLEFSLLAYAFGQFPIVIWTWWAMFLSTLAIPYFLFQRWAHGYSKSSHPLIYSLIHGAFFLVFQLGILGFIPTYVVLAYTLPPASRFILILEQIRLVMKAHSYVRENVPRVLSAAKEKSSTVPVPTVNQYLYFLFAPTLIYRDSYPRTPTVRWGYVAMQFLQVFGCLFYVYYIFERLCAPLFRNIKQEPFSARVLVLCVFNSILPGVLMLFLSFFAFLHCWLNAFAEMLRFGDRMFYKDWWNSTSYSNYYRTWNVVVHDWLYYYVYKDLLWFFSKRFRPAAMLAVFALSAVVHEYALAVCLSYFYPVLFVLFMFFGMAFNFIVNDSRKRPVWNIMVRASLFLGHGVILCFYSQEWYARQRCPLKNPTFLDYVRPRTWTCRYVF
In words: Inhibitory activity against acyl coenzyme A:cholesterol acyltransferase at 10 e-6 M in rat microsomes. The settings on record: Microsome. The method, boiled down:
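Intestinal mucosal microsomes from male 6-week-old Sprague–Dawley rats (100800g pellet); 0.2 mg protein preincubated 15 min at 37 °C in 0.154 M phosphate buffer with fatty-acid-free BSA, compound in DMSO added before preincubation at 1 μM final. Labeled cholesteryl ester from [1-14C]oleoyl-CoA and endogenous cholesterol, scraped and scintillation counted; % inhibition.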

The target in experiment [2] is T2, Sterol O-acyltransferase 1 (Rattus norvegicus, UniProt O70536).
T2 sequence (O70536 whole entry): T1 sequence (whole entry)
In words: Inhibitory activity against acyl coenzyme A:cholesterol acyltransferase in rat microsomes. Also on record: species or system Microsome. The method, boiled down:
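Rat intestinal mucosal microsomes (male Sprague–Dawley, 6 weeks), 0.2 mg protein preincubated at 37 °C for 15 min in 0.154 M phosphate buffer with fatty-acid-free BSA and compound in DMSO; cholesteryl ester formation from [1-14C]oleoyl-CoA and endogenous cholesterol by scintillation counting. IC50 from inhibition curves.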

Experiment [3] deals with Cricetinae gen. sp. In words: Plamsa cholesterol leval was measured in hamsters at 0.0001% cholesterol diet as a dietary admixture. Type of experiment: functional, organism-based. An outline of the steps:
(§1)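 Male Golden hamsters, 10 weeks old, were fed either a stock diet or a cholesterol diet. The compound was mixed into the diet at 0.0001%, 0.0003% or 0.001% and given for 14 days. Animals were housed individually at 23 ± 1 °C and were not fasted. Blood was taken from the orbital sinus, and plasma cholesterol was measured enzymatically.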

Experiment [4] deals with Cricetinae gen. sp. In words: Plamsa cholesterol leval was measured in hamsters at 0.001% cholesterol diet as a dietary admixture. Type of experiment: functional, organism-based. An outline of the steps: as §1
The subject of experiment [5] is Cricetinae gen. sp. As to the kind of experiment: Plamsa cholesterol leval was measured in hamsters at 0.0003% cholesterol diet as a dietary admixture. The note with it: Mesocricetus auratus.

pIC50: −log10 of the molar value. Where “and” joins values, the source holds several entries; their conditions need not be identical. Equal values may be shown once.

A word on the inhibition: it is the drop in the measured response relative to a control, in per cent. Low values mean a response near the control, high ones a response far below the control. In experiment [1], `CCCCN(C(=O)Nc1ccc(F)cc1F)c1cnc2ccc(Cl)cc2c1-c1ccccc1` displayed an inhibition of 61.6%.

Usually pIC50 stands for −log10 of the IC50, conventionally taken in molar units. Higher therefore signals a low IC50. The compound `COc1ccc(-c2c(NC(=O)Nc3ccc(F)cc3F)cnc3ccc(Cl)cc23)cc1` had a pIC50 in experiment [2] of 6.92. In experiment [1], this compound had an inhibition of 92.7%.

In turn, `Cc1cc(C)c2nc(C)c(NC(=O)Nc3ccc(F)cc3F)c(-c3ccccc3Cl)c2c1` gave an inhibition in experiment [1] of 85.4%.

In turn, `Cc1cc(C)c2ncc(NC(=O)Nc3c(C(C)C)cccc3C(C)C)c(-c3ccccc3Cl)c2c1` had a pIC50 in experiment [2] of 7.55. This compound gave an inhibition in experiment [1] of 98%.

As to `Cc1cc(C)c2ncc(NC(=O)Nc3ccc(F)cc3F)c(-c3ccccc3Cl)c2c1`, in experiment [2], the pIC50 was 8.04. In addition, the inhibition in experiment [1] came to 98.9%.

Consider `Cc1ccc2ncc(NC(=O)Nc3ccc(F)cc3F)c(-c3ccccc3)c2c1`, for which, in experiment [1], the inhibition worked out at 84.5%.

`Cc1cc2c(-c3ccccc3C)c(NC(=O)Nc3ccc(F)cc3F)cnc2cc1Cl`: the pIC50 in experiment [2] was 8.03. This compound also had an inhibition in experiment [1] of 98.6%.

Compound `COc1ccccc1-c1c(NC(=O)Nc2ccc(F)cc2F)cnc2ccc(Cl)cc12` gave a pIC50 in experiment [2] of 7.62. Further, in experiment [1], the inhibition is 98.2%.

In experiment [2], `Cc1cc(Cl)c2ncc(NC(=O)Nc3ccc(F)cc3F)c(-c3ccccc3Cl)c2c1` had a pIC50 of 8.05. In experiment [1], the inhibition amounted to 97.6%.

For the compound `Cc1ccc2ncc(NC(=O)Nc3ccc(F)cc3F)c(-c3ccccc3Cl)c2c1`, the pIC50 in experiment [2] was 7.77. Moreover, the inhibition in experiment [1] stood at 98.5%.

As to `O=C(Nc1ccccc1F)Nc1cnc2ccc(Cl)cc2c1-c1ccccc1`, the pIC50 in experiment [2] is 6.03. The same compound gave an inhibition in experiment [1] of 75%.

In experiment [2], `O=C(Nc1ccc(F)cc1)Nc1cnc2ccc(Cl)cc2c1-c1ccccc1` showed a pIC50 of 6.10. In experiment [1], this compound returned an inhibition of 66.5%.

Turning to `COc1ccc2ncc(NC(=O)Nc3ccc(F)cc3F)c(-c3ccccc3)c2c1`, the inhibition in experiment [1] is 85.9%.

In turn, `O=C(Nc1ccccc1)Nc1cnc2ccc(Cl)cc2c1-c1ccccc1` had a pIC50 in experiment [2] of under 6.00. For the same compound, the inhibition in experiment [1] was 5%.

The compound `O=C(Nc1ccc(F)cc1F)Nc1cnc2ccc(Cl)cc2c1-c1ccc(Cl)cc1` showed a pIC50 in experiment [2] of 6.27. The same compound returned an inhibition in experiment [1] of 77%.

Consider `Cc1cc(C)c2ncc(NC(=O)Nc3ccc(F)cc3F)c(-c3ccccc3C)c2c1`, for which, in experiment [2], the pIC50 was 7.92. This compound gave an inhibition in experiment [1] of 98.5%.

`Cc1ccc2ncc(NC(=O)Nc3ccc(F)cc3F)c(-c3ccccc3C)c2c1`: the pIC50 in experiment [2] is 7.66. For the same compound, in experiment [1], the inhibition worked out at 96.9%.

As for `CC(C)c1ccc2ncc(NC(=O)Nc3ccc(F)cc3F)c(-c3ccccc3Cl)c2c1`, the pIC50 in experiment [2] is 7.85. In experiment [1], this compound returned an inhibition of 99.3%.

In turn, `Cc1cc(Cl)cc2c(-c3ccccc3Cl)c(NC(=O)Nc3ccc(F)cc3F)cnc12` gave a pIC50 in experiment [2] of 7.92. For the same compound, the inhibition in experiment [1] came out at 97.6%.

In experiment [2], `O=C(Nc1ccc(F)cc1F)Nc1cnc2ccc(Cl)cc2c1-c1ccccc1` had a pIC50 of 6.67. In experiment [1], this compound displayed an inhibition of 88.3%.

Compound `COc1ccc(NC(=O)Nc2cnc3ccc(Cl)cc3c2-c2ccccc2)c(OC)c1` had a pIC50 in experiment [2] of 6.06. This compound showed an inhibition in experiment [1] of 47.6%.

In the case of `CC(C)c1ccc2ncc(NC(=O)Nc3ccc(F)cc3F)c(-c3ccccc3)c2c1`, in experiment [1], the inhibition stood at 91.6%.

As for `Cc1ccccc1-c1c(NC(=O)Nc2ccc(F)cc2F)cnc2ccc(Cl)cc12`, the pIC50 in experiment [2] is 7.54. This compound also had an inhibition in experiment [1] of 97.2%.

On to `CN(C(=O)Nc1cnc2ccc(Cl)cc2c1-c1ccccc1)c1ccc(F)cc1F`, for which the pIC50 in experiment [2] is under 6.00. Moreover, in experiment [1], the inhibition was determined as 9.4%.

Turning to `Cc1cccc2ncc(NC(=O)Nc3ccc(F)cc3F)c(-c3ccccc3Cl)c12`, the pIC50 in experiment [2] was 6.83. Besides, the inhibition in experiment [1] was 87.3%.

With `O=C(Nc1ccc(Cl)cc1)Nc1cnc2ccc(Cl)cc2c1-c1ccccc1`, the pIC50 in experiment [2] is 5.89. The same compound gave an inhibition in experiment [1] of 51.5%.

Take `O=C(Nc1ccc(F)cc1F)Nc1cnc2ccc(Cl)cc2c1-c1ccccc1Cl`: the pIC50 in experiment [2] is 7.67. Moreover, the inhibition in experiment [1] is 98%.

In experiment [1], `O=C(Nc1ccc(F)cc1F)Nc1cnc2ccc(Br)cc2c1-c1ccccc1` had an inhibition of 85.5%.

`Cc1cc2ncc(NC(=O)Nc3ccc(F)cc3F)c(-c3ccccc3Cl)c2cc1C` gave a pIC50 in experiment [2] of 8.24. Besides, the inhibition in experiment [1] was found to be 99.6%. Moreover, the Plasma cholesterol with Cricetinae gen. sp. [3] was 169 mg/dL and 279 mg/dL; in the experiment with Cricetinae gen. sp. [4], 95 mg/dL and 213 mg/dL; with Cricetinae gen. sp. [5], 245 mg/dL.

For `CSc1ccc2ncc(NC(=O)Nc3ccc(F)cc3F)c(-c3ccccc3)c2c1`, the inhibition in experiment [1] came out at 87.8%.

Regarding `Cc1cc(C)c2ncc(NC(=O)Nc3c(F)cc(F)cc3F)c(-c3ccccc3Cl)c2c1`, the pIC50 in experiment [2] is 7.82. The compound also registered an inhibition in experiment [1] of 97.3%.

For `O=C(Nc1ccc(F)cc1F)Nc1cnc2ccc(Cl)cc2c1-c1cccc(Cl)c1`, in experiment [2], the pIC50 was 7.04. Further, the inhibition in experiment [1] was determined as 88.5%.

In the case of `CCc1ccc2ncc(NC(=O)Nc3ccc(F)cc3F)c(-c3ccccc3Cl)c2c1`, the pIC50 in experiment [2] is 7.85. For the same compound, the inhibition in experiment [1] is 99.2%.

In turn, `O=C(Nc1ccc(F)cc1F)Nc1cnc2ccccc2c1-c1ccccc1Cl` showed a pIC50 in experiment [2] of 6.90. Moreover, in experiment [1], the inhibition amounted to 91.8%.

In the case of `O=C(Nc1ccc(F)cc1F)Nc1cnc2ccc(C(F)(F)F)cc2c1-c1ccccc1`, the inhibition in experiment [1] was found to be 90.1%.

On to `Cc1ccc(-c2c(NC(=O)Nc3ccc(F)cc3F)cnc3ccc(Cl)cc23)cc1`, for which the pIC50 in experiment [2] is 6.80. This compound displayed an inhibition in experiment [1] of 87.4%.
